TDP2 inh: blocks human TDP2 phosphodiesterase activity | inhibition, % at 12.8 µM | recombinant TDP2, T5PNP hydrolysis, p-nitrophenol absorbance 415 nm | AID 720702 | 370,000 compounds, 0.34% hits;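 active = inhibition above the mean of all tested compounds plus 3 SD, set per campaign, cut at about 25% in these data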;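 also: 0% = DMSO with enzyme and 100% = buffer with substrate but no TDP2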
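Evaluation: % inhibition relative to enzyme-containing and enzyme-free wells. Material: recombinant human TDP2. Benchmarks: enzyme-free and DMSO wells. Timing: enzyme reaction with compound for 2 h at 37 °C. Compound dosing: 12.8 µM only. Measured by: p-Nitrophenol epi absorbance. Reagent: T5PNP substrate at 5 mM, a TopII-DNA adduct mimic. Replication: single well per compound.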
PP5 primary: inhibitors of human protein phosphatase 5 (PP5); P53041; purified PP5c, OMFP substrate fluorescence; inhibition, % at 6.7 µM; 320,000 compounds, 0.18% hits; AID 1987;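 active = inhibition above the campaign's mean inhibition across all tested compounds plus 3 SD, cut at about 9.5% in these data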;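 also: 0% = DMSO only and 100% = 100 µM cantharidin control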
GSTO1 counter: blocks human GSTO1 in RBBP9 counter-screen. AID 1974. recombinant GSTO1, activity-based probe fluorescence polarization. 300,000 compounds, 1.1% hits. inhibition, % at 5.96 µM;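 active = inhibition above the campaign mean inhibition plus 3 SD, cut at about 35% in these data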;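 also: 0% = GSTO1-1 with DMSO and 100% = wells lacking GSTO1-1 enzyme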
Target sequence (P78417 whole entry, looked up): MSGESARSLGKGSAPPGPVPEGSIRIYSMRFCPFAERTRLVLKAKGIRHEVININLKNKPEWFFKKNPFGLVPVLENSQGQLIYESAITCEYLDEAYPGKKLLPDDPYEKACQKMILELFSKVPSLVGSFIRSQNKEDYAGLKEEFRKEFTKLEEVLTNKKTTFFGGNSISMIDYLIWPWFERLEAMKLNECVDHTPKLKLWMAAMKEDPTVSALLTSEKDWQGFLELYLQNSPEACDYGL
PP1 inh: PP1-alpha (human) inhibition in PP5 counter-screen; purified PP1alpha, OMFP fluorescence; P62136; 320,000 compounds, 0.9% hits; AID 2235; inhibition, % at 6.7 µM;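 active = inhibition above the mean inhibition of all tested compounds plus 3 SD, computed separately for each screening campaign, cut at about 15% in these data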
Target sequence (P62136 whole entry, looked up): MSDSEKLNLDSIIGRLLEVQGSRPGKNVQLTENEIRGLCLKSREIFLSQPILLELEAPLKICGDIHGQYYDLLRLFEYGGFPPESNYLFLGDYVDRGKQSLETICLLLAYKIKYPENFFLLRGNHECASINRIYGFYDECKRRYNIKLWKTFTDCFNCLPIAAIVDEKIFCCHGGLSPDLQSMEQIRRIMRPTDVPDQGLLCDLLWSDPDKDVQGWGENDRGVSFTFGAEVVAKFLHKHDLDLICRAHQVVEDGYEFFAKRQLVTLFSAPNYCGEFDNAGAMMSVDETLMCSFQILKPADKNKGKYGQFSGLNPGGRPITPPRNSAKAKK
Apaf-1 inh: blocks human Apaf-1 apoptosome activity; reconstituted apoptosome caspase-3 activity, DEVD-Rh110 fluorescence; inhibition, % at 20 µM; 330,000 compounds, 0.71% hits; active = inhibition of at least 40% at 20 µM;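 also: plate controls were DMSO wells for no effect and DEVD-CHO caspase inhibitor wells for full effect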
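System: reconstituted apoptosome with Apaf-1, cytochrome c, caspase-9, procaspase-3, dATP; Signal: Rh110 fluorescence intensity; Schedule: 30 min compound preincubation, 50 min activation, room temperature; Reagent: cytochrome c trigger plus (Z-DEVD)2-Rh110 caspase-3 substrate.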
PP1 inh confirm: confirmation of human PP1 phosphatase inhibitors; shares compounds with PP1 inh; purified PP1alpha, OMFP substrate fluorescence; inhibition, % at 6.7 µM; 1,900 compounds, 52% hits;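 active = mean PP1 inhibition above a set limit taken from the earlier primary screen, cut at about 15% in these data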
PP5 inh counter: counter-screen for PP1 inhibitors: human PP5 phosphatase inhibition; shares compounds with PP1 inh; 1,900 compounds, 4% hits; inhibition, % at 6.7 µM; purified PP5c, OMFP fluorescence; AID 2360;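 active = mean PP5 inhibition over triplicate wells above about 9.5% taken from the earlier PP1 screen, limit read from the data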
* = called active by the depositor; nt = no result given. In the library only some 2.1% were active in any assay of this set; here they are far more common.

SMILES	TDP2 inh	PP5 primary	GSTO1 counter	PP1 inh	Apaf-1 inh	PP1 inh confirm	PP5 inh counter
Cc1cc(C)cc(NC(=O)C2(C(=O)C3CC3)CC(c3ccccc3C(F)(F)F)=NO2)c1 (centres undefined)	5.4	nt	nt	nt	nt	nt	nt
c1ccc(Oc2ccc(-c3ccn[nH]3)cc2)cc1	-7.2	-0.1	-1.9	-3.0	-6.4	nt	nt
CCc1ccc(Nc2n[n+](-c3ccccc3)c(-c3ccc(OC)c(Br)c3)s2)cc1	0.5	3.9	0.9	20.2*	17.5	12.8	7.2
CCOc1cc(/C=C2\SC(=Nc3ccc(CC)cc3)NC2=O)ccc1OCC(=O)O	-1.9	-1.3	-79.2	21.7*	15.5	8.2	-0.9
CCOC(=O)c1cnc(-n2nc(C)cc2C)nc1NCc1ccccc1	10.7	7.0	-5.7	53.6*	16.5	58.2*	0.6
Cc1ccc(CSc2nnc(-c3cccs3)o2)cc1C	-2.0	nt	nt	nt	nt	nt	nt
COC(=O)[C@]12C[C@H](CC(=O)NCCCN3CCCC3=O)C(=O)N(CCc3ccc(OC)c(OC)c3)C1=C[C@H](C(C)C)O[C@@H]2C1CC1	8.2	nt	nt	nt	nt	nt	nt
CCCCn1c(/C=N/Nc2nc3ccccc3[nH]2)nc2ccccc21	-6.7	4.6	-9.2	20.6*	7.3	12.3	-1.1
Fc1ccc(C2CC(c3ccco3)=NN2c2ccccc2)cc1 (centres undefined)	-5.4	1.7	1.6	2.6	10.7	nt	nt
O=C(CN1C(=O)/C(=C2\SC(=S)N(CCS(=O)(=O)O)C2=O)c2ccccc21)Nc1cccc(Br)c1	11.1	1.8	-3.5	36.6*	nt	38.8*	-1.6
O=[N+]([O-])c1ccc(/C=N/Nc2nc(NCc3ccccc3)nc(N3CCOCC3)n2)cc1	4.5	-2.5	0.8	-9.3	0.8	nt	nt
CC(Oc1ccc(Br)cc1)C(=O)Nc1nc(-c2ccccn2)cs1 (centres undefined)	-11.1	5.5	11.6	31.0*	2.5	32.2*	-2.1
Cc1cc(OCC(=O)Nc2ccc(N3CCCC3)cc2)cc(C)c1Cl	-14.9	3.2	5.2	17.7*	25.9	-2.4	0.4
COC(=O)C1(C(=O)OC)c2ncccc2N(S(=O)(=O)c2ccc(C)cc2)C1CC(=O)c1ccccc1 (centres undefined)	0.0	nt	nt	nt	nt	nt	nt
O=C(Nc1nc(-c2cccnc2)cs1)c1ccccc1Cl	12.1	-0.3	-0.4	19.8*	-11.3	23.4*	-6.3
CCn1c(=O)cc(SCC(=O)N2CCN(C3CCCCC3)CC2)c2ccccc21	3.5	2.3	-4.3	30.4*	-10.1	0.4	3.3
CC(C)N1CCC1(C)C(=O)Nc1cccc2ccccc12 (centres undefined)	-0.3	nt	nt	nt	nt	nt	nt
CCOC(=O)c1cc(NC(=O)C2C3CCC(O3)C2C(=O)O)cc(C(=O)OCC)c1 (centres undefined)	-0.5	64.8*	0.8	56.9*	-5.4	12.7	18.6*
COC(=O)c1ccc(CSc2nc3scc(-c4cccs4)c3c(=O)[nH]2)o1	-0.6	0.7	-36.4	22.1*	-4.1	8.9	-2.0
COc1cc2c(cc1OC)C(C1C(=O)CCCC1=O)N(C(=O)CCl)CC2 (centres undefined)	1.5	0.9	27.6	-0.8	-3.2	nt	nt
CCc1nnc(NC(=O)Nc2ccc(OC)cc2)s1	6.4	2.9	-2.8	0.4	2.0	nt	nt
Oc1c(I)cc(Cl)c2cccnc12	8.3	2.3	-0.2	18.8*	17.0	11.6	5.2
COc1ccccc1NC(=O)C(=O)N/N=C(\C)CC(=O)Nc1ccc(OCc2ccccc2)cc1	4.0	4.0	-12.5	19.1*	15.8	24.4*	-1.6
CCCC(=O)Nc1ccc(Br)c(Cl)c1	3.9	1.0	-5.1	0.6	11.0	nt	nt
C=CCN(C(=O)[C@@H](C)[C@@H](O)c1ccc(Cl)cc1)c1ccccc1	-3.3	nt	nt	nt	nt	nt	nt
SMILES	TDP2 inh	PP5 primary	GSTO1 counter	PP1 inh	Apaf-1 inh	PP1 inh confirm	PP5 inh counter
N#Cc1ccc(C(=O)Nc2nnc(-c3cccs3)o2)cc1	6.7	-0.1	-6.6	4.0	-2.6	nt	nt
O=C(CSc1nc2nc(-c3cccs3)cc(C(F)(F)F)c2c(=O)[nH]1)Nc1ccc(F)c(F)c1	2.2	3.1	-54.5	38.8*	14.5	30.2*	1.6
CC(=O)NNC(=S)Nc1cc(S(=O)(=O)N(C)C)ccc1C	10.0	-0.4	6.7	-1.1	-3.6	nt	nt
CCOC(=O)N1CCN(CC(=O)Nc2cccc(Br)c2)CC1	0.2	0.2	-1.8	1.2	3.5	nt	nt
O=C(N/N=C/c1ccccn1)c1cc(-c2cccc3ccccc23)n[nH]1	-0.6	1.0	-14.6	18.9*	10.0	26.6*	2.7
COc1cnc(-c2ccccn2)nc1Sc1ccc(Cl)cc1	-11.3	2.2	4.2	34.9*	9.4	45.6*	1.1
CCOc1cccc(C2C(C(=O)c3ccc(C)o3)=C(O)C(=O)N2Cc2ccncc2)c1 (centres undefined)	-13.2	-2.7	4.1	5.1	0.8	nt	nt
O=C1CN(C(=O)COC(=O)c2ccc([N+](=O)[O-])s2)c2ccccc2N1	nt	nt	nt	nt	35.2	nt	nt
Cc1ccc(C)c(-c2nnc(NC(=O)COc3ccccc3)o2)c1	0.0	-0.3	1.6	21.8*	-4.7	20.9*	-2.4
COc1cccc(OC(C)CCN2CCC(C(O)(c3ccccc3)c3ccccc3)CC2)c1 (centres undefined)	-7.6	nt	nt	nt	nt	nt	nt
N#CC1=C(N)Oc2n[nH]c(-c3ccc(F)cc3)c2C1c1cccnc1 (centres undefined)	3.8	nt	nt	nt	9.6	nt	nt
N#Cc1ccc(-c2ccco2)nc1SCC(=O)c1ccc(Cl)cc1	-1.0	0.7	3.0	26.2*	20.0	6.8	-3.1
Nc1[nH]c(C(=O)c2ccccc2)c(-c2ccc(Cl)cc2Cl)c1C(=O)c1cccs1	-6.2	nt	nt	nt	nt	nt	nt
COc1ccc(-c2cc(-c3ccc(O)cc3)nc(N)c2C#N)cc1	-7.8	3.8	-4.7	-2.3	20.6	nt	nt
O=C(Nc1nn[nH]n1)c1cccc(Oc2ccccc2)c1	-7.1	0.6	5.9	25.7*	-3.6	8.2	-3.2
Cn1cc(C(=O)N/N=C/c2c(O)ccc3ccccc23)ccc1=O	-15.7	-0.8	38.7*	26.9*	-2.6	28.9*	-3.3
C#CCn1cc(/C=N/Nc2nc3ccccc3[nH]2)c2ccccc21	-3.7	6.8	-3.6	21.7*	11.7	23.8*	1.9

From PubChem BioAssay
